Starred links: 1 amine or outer side, 2 acyl side, 3 side chain; linkers in the order of their positions; H or OH if unused. Non-standard residues stand in square brackets, D forms with d. Residues, ends and D or L forms follow the SMILES beside them. X1 = NC(N)=NCCCC(N[*:1])C(=O)CCCCC(=O)[*:2]; X2 = O=C(C/C=C/CN[*:1])[*:2]

The test system of the first test is Rattus norvegicus. Kind of test: Antithrombotic effect compared to recombinant hirudin in the rat rretiovenous shunt model after intravenous administration. The format is functional. The procedure, abridged:
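Urethane-anaesthetised rats on a temperature-controlled heating plate; right carotid artery and left jugular vein catheterised and joined by a 2-cm glass capillary (1 mm internal diameter) as thrombogenic surface. Compound or saline given intravenously 5 min before the shunt was opened. Patency followed by capillary temperature rise (thermocouple). ED15 is the dose giving a 15-min prolongation of shunt patency.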
In the case of `CC[C@H](C)[C@H](NC(=O)[C@@H]1CCCN1C(=O)[C@H](CCC(=O)O)NC(=O)[C@H](Cc1ccccc1)NC(=O)[C@H](CC(=O)O)NC(=O)C/C=C/CNC(=O)C/C=C/CNC(=O)CCCCC(=O)[C@H](CCCN=C(N)N)NC(=O)[C@@H]1CCCN1C(=O)[C@@H](Cc1ccccc1)NC(C)=O)C(=O)N1CCC[C@H]1C(=O)N[C@@H](CC(C)C)C(=O)O`, the ED15 was 6.27 mg/kg.

The next test concerns the target Prothrombin (Homo sapiens, UniProt P00734). Kind of test: Compound was evaluated for their ability to inhibit the alpha-thrombin-mediated hydrolysis of the fluorescent substrate Tos-Gly-Pro-Arg-Amc. The procedure, abridged:
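Human α-thrombin (30 pM) added to start the reaction, 25 °C, 0.1 M Tris-HCl pH 7.8 with 0.1 M NaCl and 0.1% PEG 6000. […] Initial rates of Amc fluorescence read at ex 383/em 455 nm, calibrated against free 7-amino-4-methylcoumarin. Ki obtained by nonlinear fit to a competitive inhibition equation.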
Broadly, the Ki is a measure of affinity in units of concentration, obtained from inhibition or displacement. Low values mean a stronger hold on the target, high ones a looser hold on the target. `CC[C@H](C)[C@H](NC(=O)[C@H](CCC(=O)O)NC(=O)[C@H](CCC(=O)O)NC(=O)[C@H](Cc1ccccc1)NC(=O)[C@H](CC(=O)O)NC(=O)CNC(=O)[C@H](CC(=O)O)NC(=O)[C@H](CC(N)=O)NC(=O)[C@H](Cc1c[nH]cn1)NC(=O)[C@H](CO)NC(=O)[C@H](CCC(N)=O)NC(=O)CCCC(=O)[C@H](CCCN=C(N)N)NC(=O)[C@@H]1CCCN1C(=O)[C@H](Cc1ccccc1)NC(C)=O)C(=O)N1CCC[C@H]1C(=O)N[C@@H](CCC(=O)O)C(=O)N[C@@H](CCC(=O)O)C(=O)N[C@@H](Cc1ccc(O)cc1)C(=O)N[C@@H](CC(C)C)C(=O)N[C@@H](CCC(N)=O)C(=O)O` came in with an inhibition constant (Ki) of 0.56 nM. For `CC[C@H](C)[C@H](NC(=O)[C@H](CCC(=O)O)NC(=O)[C@H](CCC(=O)O)NC(=O)[C@H](Cc1ccccc1)NC(=O)[C@H](CC(=O)O)NC(=O)CNC(=O)[C@H](CC(=O)O)NC(=O)[C@H](CC(N)=O)NC(=O)[C@H](Cc1c[nH]cn1)NC(=O)[C@H](CO)NC(=O)[C@H](CCC(N)=O)NC(=O)CC(=O)[C@H](CCCN=C(N)N)NC(=O)[C@@H]1CCCN1C(=O)[C@H](Cc1ccccc1)NC(C)=O)C(=O)N1CCC[C@H]1C(=O)N[C@@H](CCC(=O)O)C(=O)N[C@@H](CCC(=O)O)C(=O)N[C@@H](Cc1ccc(O)cc1)C(=O)N[C@@H](CC(C)C)C(=O)N[C@@H](CCC(N)=O)C(=O)O`, the affinity corresponds to a Ki of 3.8 nM. In turn, `CC[C@H](C)[C@H](NC(=O)[C@H](CCC(=O)O)NC(=O)[C@H](CCC(=O)O)NC(=O)[C@H](Cc1ccccc1)NC(=O)[C@H](CC(=O)O)NC(=O)CNC(=O)[C@H](CC(=O)O)NC(=O)[C@H](CC(N)=O)NC(=O)[C@H](Cc1c[nH]cn1)NC(=O)[C@H](CO)NC(=O)[C@H](CCC(N)=O)NC(=O)CCCCC(=O)[C@H](CCCN=C(N)N)NC(=O)[C@@H]1CCCN1C(=O)[C@H](Cc1ccccc1)NC(C)=O)C(=O)N1CCC[C@H]1C(=O)N[C@@H](CCC(=O)O)C(=O)N[C@@H](CCC(=O)O)C(=O)N[C@@H](Cc1ccc(O)cc1)C(=O)N[C@@H](CC(C)C)C(=O)N[C@@H](CCC(N)=O)C(=O)O` had a Ki of 0.14 nM. The same measure, in the same setting: the same measure for `CC[C@H](C)[C@H](NC(=O)[C@@H]1CCCN1C(=O)[C@H](CCC(=O)O)NC(=O)[C@H](Cc1ccccc1)NC(=O)[C@H](CC(=O)O)NC(=O)C/C=C/CNC(=O)C/C=C/CNC(=O)CCCCC(=O)C(CCCN=C(N)N)NC(=O)[C@@H]1CCCN1C(=O)[C@H](Cc1ccccc1)NC(C)=O)C(=O)N1CCC[C@H]1C(=O)N[C@@H](CC(C)C)C(=O)O` (stereo partly drawn): 3.5 nM; for `CC[C@H](C)[C@H](NC(=O)[C@@H]1CCCN1C(=O)[C@H](CCC(=O)O)NC(=O)[C@H](Cc1ccccc1)NC(=O)[C@H](CC(=O)O)NC(=O)C/C=C/CNC(=O)C/C=C/CNC(=O)C/C=C/CNC(=O)CCCCC(=O)C(CCCN=C(N)N)NC(=O)[C@@H]1CCCN1C(=O)[C@H](Cc1ccccc1)NC(C)=O)C(=O)N1CCC[C@H]1C(=O)N[C@@H](CC(C)C)C(=O)O` (stereo partly drawn) (Ac-FP[X1][X2][X2][X2]DFEPIPL-OH): 3.2 nM. `CC[C@H](C)[C@H](NC(=O)[C@@H]1CCCN1C(=O)[C@H](CCC(=O)O)NC(=O)[C@H](Cc1ccccc1)NC(=O)[C@H](CC(=O)O)NC(=O)C/C=C/CNC(=O)CCCCC(=O)[C@H](CCCN=C(N)N)NC(=O)[C@@H]1CCCN1C(=O)[C@H](Cc1ccccc1)NC(C)=O)C(=O)N1CCC[C@H]1C(=O)N[C@@H](CC(C)C)C(=O)O` (HELM PEPTIDE1{[ac].F.P.[NC(N)=NCCC[C@H](N[*:1])C(=O)CCCCC(=O)[*:2]].[O=C(C/C=C/CN[*:1])[*:2]].D.F.E.P.I.P.L}$$$$V2.0) came in with a Ki of 300 nM. On the same count and under the same terms, the same measure for `CC[C@H](C)[C@H](NC(=O)[C@@H]1CCCN1C(=O)[C@H](CCC(=O)O)NC(=O)C(Cc1ccccc1)NC(=O)[C@H](CC(=O)O)NC(=O)CNC(=O)[C@H](CC(=O)O)NC(=O)[C@H](CC(N)=O)NC(=O)[C@H](Cc1cnc[nH]1)NC(=O)[C@H](CO)NC(=O)[C@H](CCC(N)=O)NC(=O)[C@@H]1CCCN1C(=O)[C@H](CCCNC(=N)N)N(C)C(=O)[C@@H]1CCCN1C(=O)C(Cc1ccccc1)NC(C)=O)C(=O)N1CCC[C@H]1C(=O)N[C@@H](CC(C)C)C(=O)O` (stereo in doubt): 2.8 nM.

Values taken from ChEMBL document CHEMBL1126115, “Synthesis of a homologous series of ketomethylene arginyl pseudodipeptides and application to low molecular weight hirudin-like thrombin inhibitors” (J Med Chem, 1992).
